Test results: PMC4306711 (The Journal of General Physiology, 2015)
Read-outs that look alike come from different tables or passages of the source.

Legend:
[1] = system: rNav1.2a/Kv2.1 VSD II paddle chimera; details: ref Bosmans et al., 2008; cited from earlier work
rNav1.2a = details: cited from earlier work
[2] = target: rNav1.2a/Kv2.1 VSD IV chimera L1630A; details: read-out: apparent KD, VSD IV chimera L1630A, ref Bosmans et al., 2008; cited from earlier work
[3] = system: rNav1.2a/Kv2.1 VSD IV paddle chimera; details: electrophysiology; ref Bosmans et al., 2008; cited from earlier work
[4] = target: rNav1.2a/Kv2.1 VSD IV chimera R1629A; details: read-out: apparent KD, VSD IV chimera R1629A, ref Bosmans et al., 2008; cited from earlier work
[5] = system: rNav1.2a/Kv2.1 VSD IV paddle chimera; format: cell-based, rat
[6] = system: rNav1.2a/Kv2.1 VSD IV R1629A/L1630A paddle chimera; format: cell-based, rat; details: 100 nM AaHII; holding −10 mV, 300-ms step after −150 mV, tail −150 mV
[7] = system: isolated rNav1.2a VSD II paddle motif; assay: SPR with immobilized rNav1.2a VSD II paddle peptide; format: binding, rat; details: up to 20 µM toxin, 25°C
[8] = system: isolated rNav1.2a VSD IV paddle motif; assay: SPR with immobilized rNav1.2a VSD IV paddle peptide; format: binding, rat; details: 50 fmol peptide, heterogeneous ligand model, n = 3
Summary of the method: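 Biotinylated synthetic VSD IV paddle peptide (~50 fmol) captured on neutravidin amine-coupled to a CM5 chip. Run at 25°C in 50 mM phosphate, pH 7.2. Toxin at 15–2,000 nM injected at 20 µl/min after a steady baseline; control flow cell subtracted; regenerated with 1 M NaCl (15 s, 30 µl/min). Bulk signal excluded, then fitted to a two-site heterogeneous ligand model; n = 3, mean ± SD.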

WT rKv2.1 = assay: Two-electrode voltage-clamp of WT rKv2.1 in Xenopus oocytes; format: cell-based, rat; details: 1 µM toxin; 300-ms depolarization to 0 mV, holding −90 mV, tail −60 mV
[9] = system: rNav1.2a/Kv2.1 VSD II paddle chimera; format: cell-based, rat
Nav channel = details: ref Crest et al., 1992; cited from earlier work
Kv1.3 = details: ref Crest et al., 1992; cited from earlier work
Kv1.1 = details: ref Crest et al., 1992; cited from earlier work
[10] = SPR, Biacore T200, 25°C, pH 7.2, 15–2,000 nM, mean ± SD

For “AaHII: α-scorpion toxin from Androctonus australis Hector”, which “interaction with rNav1.2a/Kv2.1 VSD II paddle chimera” value [1] is on record?
Its value is “no interaction was observed”.

What about the Kd (rNav1.2a; read-out: affinity for WT rNav1.2a, WT rNav1.2a, ref Wang et al., 2011) of the same molecule?
Its Kd is roughly 5 nM.

What about the Kd [2] of the same molecule?
The Kd was 205 ± 23 nM.

What about the “binding to VSD IV paddle (rNav1.2a/Kv2.1 chimeras)” value [3] of the same molecule?
Its value is “shown to bind to the VSD IV paddle motif in rNav1.2a”.

What about the Kd [4] of the same molecule?
The Kd was 235 ± 24 nM.

What about the “inhibition of WT rNav1.2a/Kv2.1 VSD IV chimera compared with double mutant” value ([5]; 100 nM AaHII) of the same molecule?
The value was “influenced to a much lesser extent”.

And the “inhibition of R1629A/L1630A double mutant chimera” value [6]?
Its value is “strongly inhibits the double mutant”.

And the “SPR effect on VSD II paddle motif at high toxin concentration” value [7]?
The value was “did not notice an effect”.

And the “dissociation rate constant kd1” value [8, 10]?
Its value is 0.000979 ± 0.00014 s⁻¹.

What about the “dissociation rate constant kd2” value [8, 10] of the same molecule?
Its value is 0.0281 ± 0.0058 s⁻¹.

What about the “high affinity KD1 (kd1/ka1)” value [8, 10] of the same molecule?
Its value is 479 ± 241 nM.

And the RUmax1 ([8]; high affinity site)?
The RUmax1 was 135.

And the RUmax2 ([8]; lower affinity site)?
The RUmax2 was 23.

For “AaHI: α-scorpion toxin from Androctonus australis Hector”, which “voltage-dependent K^+ current inhibition, VSD IV paddle chimera” value ([5]; 100 nM toxin, 300-ms depolarization, holding −90 mV) is on record?
Its value is “robust voltage-dependent K^+ current inhibition”.

And the “depolarizing shift in midpoint (V1/2), VSD IV paddle chimera” value ([5]; 100 nM toxin, Boltzmann fit, n = 3, holding −90 mV, tail −60 mV)?
Its value is roughly 15 mV.

And the “effect on WT Kv2.1 K^+ current” value (WT rKv2.1)?
Its value is “insensitive”.

With “CssIV: β-scorpion toxin from Centruroides suffusus suffusus” as the molecule, how does the “influence on VSD IV chimera” value ([5]; 1 µM toxin, n = 3, holding −90 mV, tail −60 mV) read?
Its value is “does not influence the VSD IV chimera”.

And the “depolarizing shift in V1/2, VSD II chimera” value ([9]; 1 µM toxin, Boltzmann fit, n = 3, holding −90 mV, tail −60 mV)?
The value was roughly 14 mV.

And the “V1/2 in the presence of toxin, VSD II chimera” value ([9]; 1 µM toxin, control 33 ± 2 mV, mean ± SEM, n = 3, holding −90 mV, tail −60 mV)?
Its value is 47 ± 1 mV.

And the “concentration required to begin inhibiting the rNav1.2a/Kv2.1 VSD II paddle chimera” value ([9]; Xenopus oocytes, ∼22°C)?
Its value is 1 µM.

Which “influence on Nav channel function” value (Nav channel) does the source give for kaliotoxin [KTX] here?
Its value is “does not influence Nav channel function”.

And the Kv1.3 pore block (Kv1.3)?
The Kv1.3 pore block was “blocks”.

And the Kv1.1 pore block (Kv1.1)?
The Kv1.1 pore block was “blocks”.

B1: TsVII: β-scorpion toxin from the Brazilian scorpion Tityus serrulatus (protein, UniProt P15226 21-81, looked up)
Beta-mammal/insect toxin Ts1: KEGYLMDHEGCKLSCFIRPSGYCGRECGIKKGSSGYCAWPACYCYGLPNWVKVWDRATNKC
modifications: ends and bridges not checked
With B1 as the molecule, how does the Kd (rNav1.2a; read-out: apparent KD, rNav1.2a, ref Bosmans et al., 2008) read?
Its Kd is 25 to 121 nM.

What about the “binding to VSD IV paddle (rNav1.2a/Kv2.1 chimeras)” value [3] of the same molecule?
Its value is “can also bind to the VSD IV paddle”.
